Most compounds without a hit are left out; they make up all but 2.6% or so of the library.
SMARCA2 activ: activators of SMARCA2 function | MG213 cells, MMTV-luciferase reporter, dexamethasone, overnight | activation, % at 9.1 µM | 1% of 370,000 active | AID 652017; in the data active = activation above about 7.8%
ARFGAP1 inh: inhibits rat ARF GTPase activating protein 1; 0.26% of 360,000 active; AID 651572; inhibition, % at 16.5 µM; Arfgap1-stimulated ARF1 GTP hydrolysis, GDP FP detection; Q62848;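 active = inhibition above a per-plate limit, mean inhibition of low control wells plus 3 SD, cut at about 25% in these data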
Target sequence (Q62848 1-136 limits assumed): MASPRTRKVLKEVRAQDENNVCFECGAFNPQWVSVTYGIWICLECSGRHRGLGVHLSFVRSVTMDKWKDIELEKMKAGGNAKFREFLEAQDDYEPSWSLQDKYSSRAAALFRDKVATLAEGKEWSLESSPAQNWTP
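Material: rat Arfgap1 catalytic domain, aa 1-136; also added: human ARF1(Δ1-17)-GTP substrate; compound dosing: one concentration, 16.5 µM, DMSO 1.26%; incubation: GTP hydrolysis reaction 2 h at 25 °C; measured by: Tracer-displacement fluorescence polarization with EDTA stop, 620/688 nm; evaluation: % inhibition from polarization; repeats: one replicate per compound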
ASAP1 GAP inh: inhibitors of human ASAP1 ArfGAP activity; ASAP1-stimulated ARF1 GTP hydrolysis, GDP FP detection; inhibition, % at 16.5 µM; 0.19% of 360,000 active; AID 624377; in the data active = inhibition above about 25%
Target sequence (Q9ULH1 325-724 limits assumed): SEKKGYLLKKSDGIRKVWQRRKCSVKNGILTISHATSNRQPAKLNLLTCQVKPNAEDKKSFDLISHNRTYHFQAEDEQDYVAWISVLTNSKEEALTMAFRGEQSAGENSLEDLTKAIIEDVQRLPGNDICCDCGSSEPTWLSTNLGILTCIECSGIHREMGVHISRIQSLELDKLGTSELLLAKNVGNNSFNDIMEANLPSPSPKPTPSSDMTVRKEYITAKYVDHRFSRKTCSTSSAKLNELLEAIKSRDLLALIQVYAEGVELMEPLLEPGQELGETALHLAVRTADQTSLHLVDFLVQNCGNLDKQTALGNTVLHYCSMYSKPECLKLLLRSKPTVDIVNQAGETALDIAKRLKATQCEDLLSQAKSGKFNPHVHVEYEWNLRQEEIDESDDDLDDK
esBAF inh: SWI/SNF esBAF complex inhibition; mouse ES cells, Bmi1-luciferase knock-in reporter, 24 h; 100% = twice the neutral-well signal; reporter increase, % at 12.5 µM; 2% of 350,000 active; AID 602393; in the data active = activation above about 40%; inconclusive = no clear call, values can overlap the other calls;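 note: a rise in the Bmi1 reporter signal indicates esBAF inhibition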
SMARCA2 act conf: confirmation of SMARCA2 (BRM) function activators; shares compounds with SMARCA2 activ; MG213 cells, MMTV-luciferase with dexamethasone, luminescence, overnight; MG213 cells expressing E1A, Rb sequestered; DMSO wells 0%, reference activator 100%; activation, % at 9.1 µM; 30% of 3,500 active;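 active = activation above its plate's cutoff, the mean activation of tested wells plus 3 SD, cut at about 7.9% in these data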
VP16 Luc act: counter-screen for SMARCA2 activators: GAL4-VP16 luciferase reporter activation; activation, % at 9.1 µM; AID 686939; HEK293 GAL4-VP16 pG5luc reporter, luciferase luminescence; scaled: DMSO wells 0%, SAHA wells 100%; shares compounds with SMARCA2 activ; 41% of 3,500 active;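 active = activation above the solvent-only control well mean plus 3 SD, averaged across control plates, cut at about 5.2% in these data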
Large screens that a line does not name were inactive (follow-up assays come after a bar, where shown); ! = not active in a repeat.

O=C(CCC1CCCCC1)Nc1ccccc1-c1ccccc1	none
COc1ccc(NC(=O)C2C(c3ccc4c(c3)OCO4)=Nc3ccccc3N2C(C)=O)cc1 (stereo not drawn)	SMARCA2 activ 9.2 (no result: esBAF inh) | SMARCA2 act conf 8.0 | VP16 Luc act 6.4
COc1ccccc1NC(=O)Nc1ccc(S(=O)(=O)Nc2onc(C)c2C)cc1	SMARCA2 activ 8.2 | SMARCA2 act conf inactive | VP16 Luc act inactive
O=C(/C=C\Nc1cccc(F)c1)c1cccs1	none (no result: esBAF inh)
CCOc1ccc(-c2nnc(NC(=O)Cc3cc(OC)c(OC)c(OC)c3)o2)cc1	SMARCA2 activ 8.4 | SMARCA2 act conf inactive | VP16 Luc act inactive
C[C@@H]1CN([C@@H](C)CO)C(=O)c2cc(NS(=O)(=O)c3ccccc3)ccc2O[C@@H]1CN(C)C	none (no result: SMARCA2 activ, ARFGAP1 inh, ASAP1 GAP inh)
COc1ccc(CN(C)C[C@@H]2Oc3c(NC(=O)c4cc(C)nn4C)cccc3C(=O)N([C@@H](C)CO)C[C@H]2C)cc1	none (no result: SMARCA2 activ, ARFGAP1 inh, ASAP1 GAP inh)
O=C(/C=C\Nc1ccc2c(c1)OCO2)c1cccs1	SMARCA2 activ 10.4 | SMARCA2 act conf 9.8 | VP16 Luc act inactive
O=C1c2cccc(NCCNCCO)c2C(=O)c2cccc(NCCNCCO)c21	SMARCA2 activ 10 (no result: esBAF inh) | SMARCA2 act conf inactive | VP16 Luc act inactive
N#C/C(=C\c1ccc2c(c1)OCO2)C(=O)NCc1ccco1	none (no result: esBAF inh)
COc1cccc(-c2cnc3c(NC=O)cc(-c4cccc(C(=O)N(C)C)c4)cn23)c1	SMARCA2 activ 12 | SMARCA2 act conf inactive | VP16 Luc act inactive
CCC(=O)N1N=C(c2c(-c3ccccc3)c3cc(Cl)ccc3[nH]c2=O)CC1c1ccco1 (stereo not drawn)	SMARCA2 activ 10 (no result: esBAF inh) | SMARCA2 act conf inactive | VP16 Luc act inactive
CC(C)N1C(=O)S/C(=C\c2ccc(-c3ccc(Cl)c(C(=O)O)c3)o2)C1=O	SMARCA2 activ 15, esBAF inh 48 | SMARCA2 act conf 12 | VP16 Luc act 13
CC1CCc2nn(CC(=O)NCCCN3CCCC3=O)cc2C1 (stereo not drawn)	SMARCA2 activ 8.7 | SMARCA2 act conf inactive | VP16 Luc act inactive
O=C(N[C@H]1CC[C@@H](CCNC(=O)C2CCCCC2)O[C@H]1CO)c1ccncc1	none (no result: SMARCA2 activ, ARFGAP1 inh, ASAP1 GAP inh)
COc1ccc(-c2cn3cc(C(F)(F)F)cc(Cl)c3n2)cc1	SMARCA2 activ 12 (no result: esBAF inh) | SMARCA2 act conf inactive | VP16 Luc act 11
CN(C)c1ccc(/C=C(/C#N)C(=O)Nc2nc3c(s2)CCN(Cc2ccccc2)C3)cc1	SMARCA2 activ 8.9 | SMARCA2 act conf inactive | VP16 Luc act 6.9
Cc1ccccc1C(=O)OCCN1CCOCC1	SMARCA2 activ 8.3 (no result: esBAF inh) | SMARCA2 act conf inactive | VP16 Luc act inactive
c1ccc2[nH]c(-c3ccnc4ccccc34)nc2c1	SMARCA2 activ 11! | SMARCA2 act conf inactive | VP16 Luc act inactive
CS(=O)(=O)n1nc(-c2ccc(Cl)cc2)nc1N	SMARCA2 activ 8.5 (no result: esBAF inh) | SMARCA2 act conf inactive | VP16 Luc act inactive
O=C(C[C@@H]1CC[C@@H](NC(=O)NC2CCCCC2)[C@H](CO)O1)NCc1ccccc1	none (no result: SMARCA2 activ, ARFGAP1 inh, ASAP1 GAP inh)
Cc1noc(C)c1S(=O)(=O)Nc1ccc2c(c1)C(=O)N([C@@H](C)CO)C[C@@H](C)[C@@H](CN(C)S(=O)(=O)c1ccc(F)cc1)OCCCC[C@H](C)O2	none (no result: SMARCA2 activ, ARFGAP1 inh, ASAP1 GAP inh)
O=c1oc(-c2ccc(Br)o2)nc2ccccc12	SMARCA2 activ 14 | SMARCA2 act conf inactive | VP16 Luc act inactive
Cc1ccc(CONC(=O)c2ccc(Cl)cc2)cc1	none
C[C@@H]1CN([C@H](C)CO)C(=O)c2cc(NC(=O)Nc3ccc4c(c3)OCO4)ccc2O[C@@H](C)CCCCO[C@@H]1CN(C)Cc1ccncc1	none (no result: SMARCA2 activ, ARFGAP1 inh, ASAP1 GAP inh)
O=C(C[C@@H]1C=C[C@H](NC(=O)c2ccccc2)[C@@H](CO)O1)NCCc1ccncc1	none (no result: SMARCA2 activ, ARFGAP1 inh, ASAP1 GAP inh)
c1ccc2c(-c3nc4ccccc4[nH]3)cccc2c1	none (no result: esBAF inh)
CC(O)CNc1nc2c(c(=O)n(Cc3cccc(Cl)c3)c(=O)n2C)n1C (stereo not drawn)	none
C[C@@H]1CCCCO[C@@H](CN(C)C(=O)c2ccncc2)[C@H](C)CN([C@H](C)CO)C(=O)c2cc(NC(=O)CCC(F)(F)F)ccc2O1	none (no result: SMARCA2 activ, ARFGAP1 inh, ASAP1 GAP inh)
COCC(=O)N(C)C[C@@H]1Oc2ncc(C#Cc3ccc(OC)cc3)cc2C(=O)N([C@@H](C)CO)C[C@@H]1C	none (no result: SMARCA2 activ, ARFGAP1 inh, ASAP1 GAP inh)
Cc1nc2cc(NC(=O)N3c4ccccc4CC3C)ccc2o1 (stereo not drawn)	SMARCA2 activ 9.6 | SMARCA2 act conf 14.0 | VP16 Luc act 12.5
C[C@H](CO)N1C[C@H](C)[C@H](CN(C)S(=O)(=O)c2cn(C)cn2)Oc2ccc(NC(=O)CCC(F)(F)F)cc2CC1=O	none (no result: SMARCA2 activ, ARFGAP1 inh, ASAP1 GAP inh)
O=C(O)C1CCCCC1C(=O)Nc1ccc(-c2ccccc2)cc1 (stereo not drawn)	SMARCA2 activ 12 (no result: esBAF inh) | SMARCA2 act conf inactive | VP16 Luc act inactive
Nn1c(SCC(=O)Nc2nccs2)nnc1-c1cc(-c2ccccc2)n[nH]1	SMARCA2 activ 9.6 (no result: ARFGAP1 inh, ASAP1 GAP inh, esBAF inh) | SMARCA2 act conf inactive | VP16 Luc act inactive
COc1cc2nc(Cl)nc(N3CCOCC3)c2cc1OC	none (no result: esBAF inh)
Cc1ccc(S(=O)(=O)N2CCN(c3nc(CN4CCCC4)nc4sc(C)c(C)c34)CC2)cc1	none
CCCNC(=O)C[C@@H]1CC[C@@H]2[C@H](COC[C@@H](O)CN2Cc2cccc(F)c2)O1	none (no result: SMARCA2 activ, ARFGAP1 inh, ASAP1 GAP inh)
O=C(CC(=O)N/N=C\c1ccccc1[N+](=O)[O-])NCCc1ccccc1	none
Fc1ccc(-c2n[nH]c(=S)n2N=Cc2cccc(OCc3ccccc3)c2)cc1	SMARCA2 activ 9.9 (no result: ARFGAP1 inh, ASAP1 GAP inh, esBAF inh) | SMARCA2 act conf inactive | VP16 Luc act inactive
COc1cccc(-c2cn(CC[C@H]3CC[C@H](NS(=O)(=O)Cc4ccccc4)[C@H](CO)O3)nn2)c1	none (no result: SMARCA2 activ, ARFGAP1 inh, ASAP1 GAP inh)
O=C(C[C@H]1CC[C@H]2[C@@H](COC[C@@H](O)CN2C(=O)C2CC2)O1)NCc1ccncc1	none (no result: SMARCA2 activ, ARFGAP1 inh, ASAP1 GAP inh)
COC(=O)c1c(C)[nH]c(C=Nc2ccc(OC)cc2)c1C	none (no result: esBAF inh)
OCCN(Cc1ccccc1)Cc1ccc(Cl)cc1Cl	SMARCA2 activ 8.2 | SMARCA2 act conf inactive | VP16 Luc act inactive
Cc1cc2oc(C(=O)Nc3nonc3C)c(C)c2cc1C	SMARCA2 activ 8.9, esBAF inh 77 | SMARCA2 act conf inactive | VP16 Luc act 11
CCOC(=O)C1=NN(c2ccc(F)cc2)C2=NC(C)=C(C(=O)OC)C(c3cccs3)N12 (stereo not drawn)	SMARCA2 activ 8.8 | SMARCA2 act conf inactive | VP16 Luc act inactive
O=C(O)C[C@H]1C[C@@H]2c3cc(NC(=O)Nc4ccccc4)ccc3O[C@@H]2[C@@H](CO)O1	none (no result: SMARCA2 activ, ARFGAP1 inh, ASAP1 GAP inh)
O=C1CC(c2cc(-c3ccccc3)no2)C1	SMARCA2 activ 9.7 | SMARCA2 act conf inactive | VP16 Luc act 7.5
O=C(C[C@@H]1C[C@H]2c3cc(NC(=O)C4CCC4)ccc3O[C@H]2[C@H](CO)O1)NCC(F)(F)F	none (no result: SMARCA2 activ, ARFGAP1 inh, ASAP1 GAP inh)
O=C(C[C@@H]1CC[C@H]2[C@@H](COC[C@@H](O)CN2Cc2ccccc2)O1)NCCCN1CCOCC1	none (no result: SMARCA2 activ, ARFGAP1 inh, ASAP1 GAP inh)
CCCN1C[C@H](C)[C@H](OC)CN(C)C(=O)c2cc(NS(=O)(=O)CC)ccc2OC[C@@H]1C	none (no result: SMARCA2 activ, ARFGAP1 inh, ASAP1 GAP inh)
Cc1cc(C)c(NS(=O)(=O)c2ccc(NC(=O)c3cccs3)cc2)c(C)c1	none (no result: esBAF inh)
